Test results from article PMC9594912 (International Journal of Nanomedicine, 2022).

Experiments:
[1] = In vitro drug release; assay type: physicochemical; conditions: PBS (pH 7.4), 24 hours, 37°C
Summary of the method: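 Dialysis bags holding 2 mL of free suspension or liposomes with equal drug content. Immersed in 60 mL PBS pH 7.4, SGF or SIF, each with 0.5% Tween-80, shaken at 37°C, 100 rpm. 1 mL withdrawn at intervals and replaced with fresh medium. Drug quantified by HPLC (C18, methanol:water 80:20, 254 nm). Cumulative release % calculated with sampling correction, then fitted to kinetic models.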

[2] = molecular target: T1, BCRP (Rattus norvegicus, UniProt Q80W57); assay: SPIP with BCRP inhibitor reserpine; assay type: in vivo, rats; conditions: Res 50 μmol/L; increase taken to indicate a substrate of BCRP
T1 sequence (Q80W57 1-657): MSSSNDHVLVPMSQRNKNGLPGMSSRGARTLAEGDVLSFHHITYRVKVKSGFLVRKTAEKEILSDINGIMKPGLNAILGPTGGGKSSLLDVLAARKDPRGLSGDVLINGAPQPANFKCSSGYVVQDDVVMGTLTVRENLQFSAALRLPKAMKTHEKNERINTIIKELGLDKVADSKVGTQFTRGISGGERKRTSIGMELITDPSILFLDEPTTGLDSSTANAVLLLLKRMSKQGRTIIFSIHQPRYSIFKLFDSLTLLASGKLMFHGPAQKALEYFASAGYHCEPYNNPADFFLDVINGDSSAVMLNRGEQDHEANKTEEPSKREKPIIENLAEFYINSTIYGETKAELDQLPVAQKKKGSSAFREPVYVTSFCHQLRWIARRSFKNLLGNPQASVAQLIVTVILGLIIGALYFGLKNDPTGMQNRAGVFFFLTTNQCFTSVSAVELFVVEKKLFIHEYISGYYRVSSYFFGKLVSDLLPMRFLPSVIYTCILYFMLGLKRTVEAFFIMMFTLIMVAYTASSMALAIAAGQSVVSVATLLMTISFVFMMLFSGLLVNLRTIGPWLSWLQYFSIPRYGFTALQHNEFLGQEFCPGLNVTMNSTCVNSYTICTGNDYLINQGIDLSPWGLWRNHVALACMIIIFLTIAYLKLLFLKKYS

[3] = RAW264.7 cell viability, MTT assay; assay type: cell-based; conditions: mouse, RAW 264.7 macrophages
Summary of the method: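 Log-phase RAW264.7 macrophages seeded at 10,000/well in 96-well plates and grown 24 h. Treated for 24 h with graded concentrations of free or liposomal test compound, 6 replicate wells per group. Then 0.5% MTT added for 4 h, formazan dissolved in DMSO, absorbance read at 490 nm.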

[4] = molecular target: P-gp (Homo sapiens, UniProt P08183); assay: Caco-2 transport with P-gp inhibitor Ver; assay type: in vitro ADME; conditions: Ver 100 μmol/L; increase taken to indicate a substrate of P-gp
Summary of the method: (§1)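 Bidirectional transport across 21-day Caco-2 monolayers (TEER >300 Ω·cm2) in pH 7.4 HBSS. Free or liposomal test compound at 2.5, 5, 10 μg/mL, with efflux inhibitor added: verapamil 100 μmol/L (P-gp), indomethacin 200 μmol/L (MRP2) or reserpine 50 μmol/L (BCRP). Receiver sampled at 30–180 min with replacement. Triplicate runs; Papp from ΔQ/Δt, area and C0.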

[5] = Transport study in Caco-2 cell monolayer; assay type: in vitro ADME; conditions: human, Caco-2, pH 7.4
Summary of the method: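 Caco-2 cells grown in α-MEM with 20% FBS, 1% NEAA, 4 mM glutamine and pen/strep. Seeded on transwells and cultured 21 days; monolayers with TEER >300 Ω·cm2 used. In pH 7.4 HBSS, free or liposomal test compound (2.5, 5, 10 μg/mL) added apically (A→B) or basolaterally (B→A). Receiver sampled at 30–180 min with replacement. Triplicate runs; Papp from ΔQ/Δt, area and C0; efflux ratio derived.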

[6] = tested on: intestinal segments (duodenum, jejunum, ileum and colon); assay: In situ single-pass intestinal perfusion; assay type: in vivo, rats; conditions: 125, 250, 500 μg/mL; taken to indicate passive diffusion
[7] = molecular target: T2, BCRP (Homo sapiens, UniProt Q9UNQ0); assay: Caco-2 transport with BCRP inhibitor Res; assay type: in vitro ADME; conditions: Res 50 μmol/L; increase taken to indicate a substrate of BCRP
T2 sequence (Q9UNQ0 1-655): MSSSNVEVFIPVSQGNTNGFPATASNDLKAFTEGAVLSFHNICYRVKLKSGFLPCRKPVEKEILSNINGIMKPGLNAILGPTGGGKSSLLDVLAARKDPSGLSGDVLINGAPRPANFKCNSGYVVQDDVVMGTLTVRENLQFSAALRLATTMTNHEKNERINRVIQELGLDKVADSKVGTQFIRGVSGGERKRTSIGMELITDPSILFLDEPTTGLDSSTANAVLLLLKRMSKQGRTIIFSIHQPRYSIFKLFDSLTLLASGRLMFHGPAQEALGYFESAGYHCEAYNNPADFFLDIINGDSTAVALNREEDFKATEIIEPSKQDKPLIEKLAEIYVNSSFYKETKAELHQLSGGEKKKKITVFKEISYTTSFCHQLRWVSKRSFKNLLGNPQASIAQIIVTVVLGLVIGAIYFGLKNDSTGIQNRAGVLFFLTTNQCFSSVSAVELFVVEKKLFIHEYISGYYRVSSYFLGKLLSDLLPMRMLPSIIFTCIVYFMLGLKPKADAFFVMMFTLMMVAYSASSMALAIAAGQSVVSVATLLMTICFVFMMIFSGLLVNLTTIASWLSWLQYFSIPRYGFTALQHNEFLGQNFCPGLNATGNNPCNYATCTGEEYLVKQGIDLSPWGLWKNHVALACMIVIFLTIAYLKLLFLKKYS
Summary of the method: as §1

[8] = tested on: RAW264.7 macrophages stimulated by LPS; assay: NO release and ELISA of TNF-α, IL-6 and IL-10 in LPS-stimulated RAW264.7; assay type: cell-based, mouse; conditions: LPS 1 µg/mL, paeonol 5 μg/mL, Pae-Lips 2.5, 5, 10 μg/mL
Summary of the method: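 RAW264.7 cells (DMEM, 20% FBS, 37°C, 5% CO2) seeded at 15,000/well and grown 24 h. Pretreated 2 h with free test compound (5 μg/mL final) or liposomes (2.5, 5, 10 μg/mL final). Then stimulated with LPS 1 µg/mL final (unstimulated control kept) for 20 h. Supernatant NO measured by kit; IL-6, TNF-α and IL-10 by ELISA.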

[9] = tested on: Caco-2 cells; assay: Caco-2 cell viability, MTT assay; assay type: cell-based, human
Summary of the method: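 Caco-2 cells seeded at 10,000/well in 96-well plates and grown 24 h at 37°C, 5% CO2. Exposed to increasing concentrations of free or liposomal test compound for 4 h, with α-MEM as negative control. Then 0.5% MTT added for 4 h at 37°C, formazan dissolved in DMSO, A490 read. Viability expressed as percent of control.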

[10] = molecular target: MRP2 (Rattus norvegicus, UniProt Q63120); assay: SPIP with MRP2 inhibitor indomethacin; assay type: in vivo, rats; conditions: Indo 200 μmol/L; increase taken to indicate a substrate of MRP2
[11] = tested on: P-gp; assay: SPIP with P-gp inhibitor verapamil; conditions: Ver 100 μmol/L; increase taken to indicate a substrate of P-gp
[12] = molecular target: MRP2 (Homo sapiens, UniProt Q92887); assay: Caco-2 transport with MRP2 inhibitor Indo; assay type: in vitro ADME; conditions: Indo 200 μmol/L; increase taken to indicate a substrate of MRP2
Summary of the method: as §1

[13] = tested on: UC induced by DSS; assay: DSS colitis: histological examination of colon; assay type: in vivo, Balb/c mice; conditions: SASP 500 mg/kg; Pae-Lips-H 400 mg/kg
Summary of the method: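 Male Balb/c mice (10 weeks, n = 6/group) given 3% (w/v) DSS in drinking water for 7 days. Dosed by gavage twice daily, suspended in 0.5% CMC-Na. Distal colon (~2 cm) fixed in 10% formaldehyde and HE-stained. Scored for mucosal inflammation severity, lesion extent and crypt damage.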

Chain of P-gp (Homo sapiens, UniProt P08183) (P08183 whole entry): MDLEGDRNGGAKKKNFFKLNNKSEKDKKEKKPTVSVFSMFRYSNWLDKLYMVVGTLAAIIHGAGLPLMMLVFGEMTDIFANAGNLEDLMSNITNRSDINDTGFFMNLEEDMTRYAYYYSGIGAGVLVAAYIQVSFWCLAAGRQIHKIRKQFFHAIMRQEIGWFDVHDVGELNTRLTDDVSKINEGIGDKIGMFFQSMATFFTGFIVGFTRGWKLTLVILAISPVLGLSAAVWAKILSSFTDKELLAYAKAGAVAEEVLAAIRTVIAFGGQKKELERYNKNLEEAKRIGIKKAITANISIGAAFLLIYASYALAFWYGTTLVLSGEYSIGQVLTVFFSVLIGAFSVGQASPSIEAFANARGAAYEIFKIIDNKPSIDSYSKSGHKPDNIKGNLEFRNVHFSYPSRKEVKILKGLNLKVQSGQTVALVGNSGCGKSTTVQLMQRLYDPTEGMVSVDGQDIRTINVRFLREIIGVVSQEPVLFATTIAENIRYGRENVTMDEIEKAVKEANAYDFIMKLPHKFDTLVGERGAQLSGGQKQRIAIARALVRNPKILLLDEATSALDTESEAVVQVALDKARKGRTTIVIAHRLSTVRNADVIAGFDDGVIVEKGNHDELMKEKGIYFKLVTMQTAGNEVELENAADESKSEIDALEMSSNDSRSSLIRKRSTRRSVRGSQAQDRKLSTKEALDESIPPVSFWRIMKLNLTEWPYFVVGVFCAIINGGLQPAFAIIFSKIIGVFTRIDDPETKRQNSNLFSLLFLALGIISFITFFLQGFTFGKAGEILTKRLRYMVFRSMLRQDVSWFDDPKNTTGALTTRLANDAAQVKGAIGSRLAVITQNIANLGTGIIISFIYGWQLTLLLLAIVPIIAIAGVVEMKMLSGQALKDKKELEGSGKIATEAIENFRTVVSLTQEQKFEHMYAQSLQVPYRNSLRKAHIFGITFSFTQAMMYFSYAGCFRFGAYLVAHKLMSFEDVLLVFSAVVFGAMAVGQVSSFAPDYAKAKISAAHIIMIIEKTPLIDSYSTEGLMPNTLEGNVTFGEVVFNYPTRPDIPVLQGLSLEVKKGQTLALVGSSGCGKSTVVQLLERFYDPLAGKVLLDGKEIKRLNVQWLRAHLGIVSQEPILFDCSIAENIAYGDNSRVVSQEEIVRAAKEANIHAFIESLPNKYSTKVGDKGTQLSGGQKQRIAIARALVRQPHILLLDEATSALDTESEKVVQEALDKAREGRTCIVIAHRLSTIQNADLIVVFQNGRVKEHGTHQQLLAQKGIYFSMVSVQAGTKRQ
Chain of MRP2 (Rattus norvegicus, UniProt Q63120) (Q63120 whole entry): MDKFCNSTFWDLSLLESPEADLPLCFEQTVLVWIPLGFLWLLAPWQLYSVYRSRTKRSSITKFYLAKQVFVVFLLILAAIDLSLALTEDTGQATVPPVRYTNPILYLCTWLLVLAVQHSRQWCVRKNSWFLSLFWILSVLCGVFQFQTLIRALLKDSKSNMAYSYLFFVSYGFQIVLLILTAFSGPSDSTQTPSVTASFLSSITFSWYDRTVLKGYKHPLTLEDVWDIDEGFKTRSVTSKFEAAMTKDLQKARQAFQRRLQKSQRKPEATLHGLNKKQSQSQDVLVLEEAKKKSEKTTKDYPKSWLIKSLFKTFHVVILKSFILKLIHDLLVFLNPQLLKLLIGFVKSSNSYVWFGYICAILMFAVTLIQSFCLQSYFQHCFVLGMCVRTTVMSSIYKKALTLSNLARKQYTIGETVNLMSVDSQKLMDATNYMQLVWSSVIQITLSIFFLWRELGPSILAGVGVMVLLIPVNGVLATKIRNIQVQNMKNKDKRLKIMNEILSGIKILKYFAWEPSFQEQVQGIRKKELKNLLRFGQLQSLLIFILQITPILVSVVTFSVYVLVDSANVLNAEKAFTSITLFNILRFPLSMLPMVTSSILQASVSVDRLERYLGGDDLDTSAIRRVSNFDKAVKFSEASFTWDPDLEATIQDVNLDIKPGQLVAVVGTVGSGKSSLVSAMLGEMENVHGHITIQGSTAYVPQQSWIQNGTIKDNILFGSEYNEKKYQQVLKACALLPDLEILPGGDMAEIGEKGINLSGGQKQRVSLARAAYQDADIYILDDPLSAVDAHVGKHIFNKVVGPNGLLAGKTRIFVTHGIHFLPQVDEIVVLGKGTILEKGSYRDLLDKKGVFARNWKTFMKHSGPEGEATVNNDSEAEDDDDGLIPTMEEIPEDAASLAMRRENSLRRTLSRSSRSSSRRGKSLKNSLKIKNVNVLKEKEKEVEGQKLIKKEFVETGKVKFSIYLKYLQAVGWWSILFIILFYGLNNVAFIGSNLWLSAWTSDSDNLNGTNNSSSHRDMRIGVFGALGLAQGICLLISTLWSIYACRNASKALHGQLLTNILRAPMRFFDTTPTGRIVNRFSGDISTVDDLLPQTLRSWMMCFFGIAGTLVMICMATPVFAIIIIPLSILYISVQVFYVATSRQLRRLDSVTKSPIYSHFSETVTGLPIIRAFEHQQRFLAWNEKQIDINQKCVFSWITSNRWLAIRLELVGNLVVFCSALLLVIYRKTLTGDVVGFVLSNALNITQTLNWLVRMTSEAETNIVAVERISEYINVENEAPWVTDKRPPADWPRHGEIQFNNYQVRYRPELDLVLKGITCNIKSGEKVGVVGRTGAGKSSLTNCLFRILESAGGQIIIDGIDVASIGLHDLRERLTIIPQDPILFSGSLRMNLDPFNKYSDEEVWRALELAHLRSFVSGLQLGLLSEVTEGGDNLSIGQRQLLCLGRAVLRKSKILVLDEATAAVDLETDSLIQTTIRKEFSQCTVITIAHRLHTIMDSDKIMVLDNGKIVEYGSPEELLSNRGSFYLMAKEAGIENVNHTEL
Chain of MRP2 (Homo sapiens, UniProt Q92887) (Q92887 whole entry): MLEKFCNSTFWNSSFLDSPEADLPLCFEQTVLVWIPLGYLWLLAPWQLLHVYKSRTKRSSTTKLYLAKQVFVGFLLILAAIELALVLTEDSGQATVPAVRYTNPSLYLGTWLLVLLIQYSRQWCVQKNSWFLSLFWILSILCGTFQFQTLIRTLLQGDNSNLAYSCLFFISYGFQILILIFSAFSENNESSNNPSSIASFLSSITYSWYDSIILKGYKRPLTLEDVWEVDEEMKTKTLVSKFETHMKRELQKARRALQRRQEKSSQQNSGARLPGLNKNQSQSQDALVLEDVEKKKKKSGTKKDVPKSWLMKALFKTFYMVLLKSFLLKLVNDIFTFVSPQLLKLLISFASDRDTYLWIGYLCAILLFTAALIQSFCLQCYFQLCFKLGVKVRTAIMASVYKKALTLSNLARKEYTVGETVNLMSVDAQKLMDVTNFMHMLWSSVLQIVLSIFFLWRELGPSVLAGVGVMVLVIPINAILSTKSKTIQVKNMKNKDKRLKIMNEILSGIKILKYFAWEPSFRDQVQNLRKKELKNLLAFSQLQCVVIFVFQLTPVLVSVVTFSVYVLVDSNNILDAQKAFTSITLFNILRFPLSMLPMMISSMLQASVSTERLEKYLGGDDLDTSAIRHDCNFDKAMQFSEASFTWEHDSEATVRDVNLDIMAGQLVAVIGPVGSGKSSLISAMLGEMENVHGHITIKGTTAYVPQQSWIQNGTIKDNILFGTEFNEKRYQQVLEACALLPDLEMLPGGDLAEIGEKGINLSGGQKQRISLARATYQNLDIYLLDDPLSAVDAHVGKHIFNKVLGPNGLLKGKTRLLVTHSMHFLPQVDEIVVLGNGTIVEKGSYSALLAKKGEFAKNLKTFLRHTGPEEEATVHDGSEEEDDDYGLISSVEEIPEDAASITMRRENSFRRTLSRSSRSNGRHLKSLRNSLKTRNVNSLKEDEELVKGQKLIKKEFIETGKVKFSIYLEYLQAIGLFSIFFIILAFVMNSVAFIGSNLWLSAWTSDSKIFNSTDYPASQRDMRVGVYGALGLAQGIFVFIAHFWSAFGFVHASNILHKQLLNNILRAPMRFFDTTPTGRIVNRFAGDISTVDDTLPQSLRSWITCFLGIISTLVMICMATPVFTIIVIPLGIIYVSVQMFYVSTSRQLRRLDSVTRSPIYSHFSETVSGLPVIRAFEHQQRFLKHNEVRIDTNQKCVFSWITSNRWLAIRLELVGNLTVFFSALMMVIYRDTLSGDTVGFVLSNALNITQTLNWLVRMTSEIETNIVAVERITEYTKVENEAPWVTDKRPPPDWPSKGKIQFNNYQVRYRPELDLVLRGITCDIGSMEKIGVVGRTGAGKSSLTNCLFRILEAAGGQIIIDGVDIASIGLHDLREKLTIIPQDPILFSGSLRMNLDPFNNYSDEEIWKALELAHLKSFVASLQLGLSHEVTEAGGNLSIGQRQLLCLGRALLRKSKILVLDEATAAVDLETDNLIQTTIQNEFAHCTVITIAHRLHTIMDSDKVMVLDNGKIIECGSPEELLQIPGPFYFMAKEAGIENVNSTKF

COc1ccc(C(C)=O)c(O)c1 [Paeonol, 2’-hydroxy-4’-methoxyacetophenone]
cumulative release percentage (P%) [1]: 36.05 ± 2.94% | Papp in each intestinal segment after adding Res [2]: significantly increased | viability at 24 h, 5 μg/mL [3]: > 80% | Papp value (AP-BL) with Ver [4]: significantly increased | Papp A→B at 180 min, 2.5 μg/mL [5]: 3.25 ± 0.32 ×10⁻⁶ cm/s | Papp A→B at 180 min, 5 μg/mL [5]: 3.62 ± 0.13 ×10⁻⁶ cm/s | Papp A→B at 180 min, 10 μg/mL [5]: 3.65 ± 0.52 ×10⁻⁶ cm/s | Papp B→A at 180 min, 2.5 μg/mL [5]: 4.17 ± 0.22 ×10⁻⁶ cm/s | Papp B→A at 180 min, 5 μg/mL [5]: 5.19 ± 0.3 ×10⁻⁶ cm/s | Papp B→A at 180 min, 10 μg/mL [5]: 5.32 ± 0.67 ×10⁻⁶ cm/s | Papp values at different concentrations [6]: no significant difference | Papp value (AP-BL) with Res [7]: significantly increased | IL-10 level vs LPS group [8]: increased | IL-6 level vs LPS group ([8]; p < 0.05): decreased | NO level vs LPS group ([8]; p < 0.05): decreased | TNF-α level vs LPS group ([8]; p < 0.05): decreased | Caco-2 cell viability ([9]; concentration exceeds 10 μg/mL): significantly reduced | survival rate of Caco-2 cells ([9]; within 10 μg/mL, 4 hours): greater than 90% | Papp in each intestinal segment after adding Indo [10]: significantly increased | Papp in each intestinal segment after adding Ver [11]: significantly increased | Papp value (AP-BL) with Indo [12]: significantly increased

O=C(O)c1cc(/N=N/c2ccc(S(=O)(=O)Nc3ccccn3)cc2)ccc1O [SASP]
colon histopathology finding [13]: no obvious lesions
